The values below come from PMC12808237 (Nature Communications, 2025).

The structures appear in SMILES notation.

In test [1] the target is T1, MITF(180-296) (Homo sapiens, UniProt O75030).
T1 sequence (O75030 300-403 limits assumed): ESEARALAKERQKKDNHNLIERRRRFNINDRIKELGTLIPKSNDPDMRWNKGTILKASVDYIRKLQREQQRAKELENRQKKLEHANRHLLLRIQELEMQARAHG
Nature of the test: Isothermal titration calorimetry. The settings on record: 25 °C, n = 2, mean ± SD. It is filed as binding. Put shortly:
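Run at 25 °C in high-feedback mode. Buffer: 25 mM Tris-HCl pH 7.5, 150 mM NaCl, 10 mM L-arginine, 3 mM EDTA, 0.5 mM TCEP. Cell held 12 µM purified dimeric wild-type avi-tagged MITF(180-296), dialysed twice at 4 °C, with 2% DMSO. Syringe held 182–220 µM test compound diluted from DMSO. Duplicates were fitted with automatic baseline/integration; reported as mean ± SD.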

In a further test the target is MYC/MAX (Homo sapiens, UniProt P01106+P61244). Nature of the test: NMR chemical shift perturbation. It is filed as binding.
Chain of MYC/MAX (P01106 368-449): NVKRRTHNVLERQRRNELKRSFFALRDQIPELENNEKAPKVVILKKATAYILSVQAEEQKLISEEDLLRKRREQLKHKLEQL
Chain of MYC/MAX (P61244 22-102): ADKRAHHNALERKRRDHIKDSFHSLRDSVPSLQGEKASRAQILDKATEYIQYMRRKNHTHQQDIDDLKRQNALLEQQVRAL
The target of test [2] is T2, MITF(180-296) (Homo sapiens, UniProt O75030).
T2 sequence (O75030 287-403): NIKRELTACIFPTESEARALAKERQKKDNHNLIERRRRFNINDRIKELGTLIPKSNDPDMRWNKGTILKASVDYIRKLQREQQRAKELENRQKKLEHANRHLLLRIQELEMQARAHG
Description: Surface plasmon resonance. The settings on record: 25 °C. The test is classed as binding. Put shortly: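 MITF(180-296), biotinylated via C-terminal Avi-tag, was captured on a streptavidin chip at 6 µg mL-1 to ~3000 RU. Run at 25 °C in 25 mM Tris-HCl pH 7.5, 150 mM NaCl, 0.05% Tween 20, 3 mM EDTA, 0.5 mM TCEP, 10 mM L-arginine, 3% DMSO. Test compound was injected as a 2- or 3-fold series at 60 µL min-1 (60 s association, 150 s dissociation). Double-referenced data were fitted globally to a 1:1 model for kon, koff and KD.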
(SPR reads the build-up and loss of mass on a sensor chip optically.)

Test [3] addresses T1, MITF(180-296). Nature of the test: Nano differential scanning fluorimetry. It is filed as binding. The settings on record: nanoDSF, compound at 50 μM. Put shortly: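 Wild-type MITF(180-296) was spun 16,000 × g, 10 min, 4 °C, then used at 0.3 mg mL-1 final in 50 mM HEPES pH 8, 300 mM NaCl, 5% glycerol, 1 mM TCEP. Test compound 50 μM final, 3% DMSO; DMSO for apo. Shaken 30 min at RT and re-spun. Heated 20–95 °C at 0.5 °C min-1; 280 nm excitation, 330/350 nm emission. Duplicates.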
For orientation: Differential scanning fluorimetry follows unfolding on heating by fluorescence.

The test system of a further test is MITF(180-296) Q261A. Description: ITC with MITF variant Q261A. The test is classed as binding, human. The following applies: 25 °C.
In a further test the test system is MITF(180-296) R263A. Nature of the test: ITC with MITF variant R263A. It is filed as binding, human. The following applies: 25 °C.
For another test, the system named is MITF(180-296) A264C. Description: ITC with MITF variant A264C. The test is classed as binding, human. The following applies: 25 °C.
The test system of a further test is melanoma cell lines. The following applies: cited from earlier work.
The subject of test [4] is MITF-dependent target genes. The settings on record: cited from earlier work.
Test [5] concerns the target T3, MITF(217-296) (Homo sapiens, UniProt O75030).
T3 sequence (O75030 217-296 isoform O75030-9): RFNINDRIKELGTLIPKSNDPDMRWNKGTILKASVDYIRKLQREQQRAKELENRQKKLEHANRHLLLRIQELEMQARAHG
Nature of the test: 19F NMR reporter assay. It is filed as binding.

Test [6] concerns the target T3, MITF(217-296). Description: Protein-observed NMR titration. It is filed as binding.
The mark [7] stands for this setting: SPR KD,eq, equilibrium affinity.
Setting [8] is: KD (MITF NMR KD), protein-observed NMR titration.

Broadly, the Kd is the constant that tells how readily two partners part at equilibrium. For the molecule `Cc1cc(C#CC2(O)CCCCC2)cc2c1cc(C(=O)O)n2-c1ccccc1` [compound 7], the “ITC KD” value at MITF(180-296) [1] is reported as “low-μM range”. The Kd on MYC/MAX was over 200 µM; on MITF(180-296) [2] (setting [7]), 4 µM.
For `O=C(O)c1cc2ccc(C#CC3(O)CCCCC3)cc2n1-c1cccc(Cl)c1` [compound 8], the Kd on MITF(180-296) [1] (ITC KD) is 0.47 ± 0.17 µM; at MITF(180-296) [2] (setting [7]) it was 1.9 µM; at MITF(180-296) [2] (kinetic affinity constant (KD,kin), SPR, from kon and koff), 1.8 µM. In addition, at MITF(180-296) [1] (ITC), the “-TΔS” value turned out to be 2.96 ± 2.08 kcal/mol. This molecule yielded a ΔG at MITF(180-296) [1] (ITC) of -8.63 ± 0.21 kcal/mol. The molecule further registered a ΔH at MITF(180-296) [1] (ITC) of -11.8 ± 1.55 kcal/mol. The “thermal stabilization of MITF” value at MITF(180-296) [3] was determined as 3.4 °C. The “binding to MITF variant by ITC” value in the test on MITF(180-296) Q261A, in the test with MITF(180-296) R263A and in the test on MITF(180-296) A264C was “significant disruption of binding interactions” throughout.
As to `NS(=O)(=O)c1ccc(NC2=CC(=O)c3ccccc3C2=O)cc1` [ML329], in the test on melanoma cell lines, the “effect on survival of melanoma cell lines” value is listed as “negatively impact survival of melanoma cell lines”. For the same molecule, in test [4], the “effect on MITF-dependent target genes” value was “induce downregulation of a subset of MITF-dependent target genes”.
In the case of `O=C(O)c1[nH]c2ccc(Cl)cc2c1-c1ccccc1` [compound 3], at MITF(217-296) [5] (from NMR affinities), the ligand efficiency was found to be 0.25. For the same molecule, the Kd on MITF(217-296) [6] (setting [8]) came out at 327 µM.
The term Ki denotes the equilibrium dissociation constant of an inhibitor or competing ligand from its target. Consider `O=C(O)c1cc2ccc(C#CC3(O)CCCCC3)cc2n1-c1ccccc1` [compound 6], for which the Ki at MITF(217-296) [5] is 2.6 µM. The “improved binding affinity compared to compound 3” value on MITF(217-296) [5] (Ki of 6 versus KD of 3) is over 100 fold. On MITF(180-296) [1], the “ITC KD” value is listed as “low-μM range”. The Kd at MYC/MAX is over 200 µM; at MITF(180-296) [2] (setting [7]), 8 µM.
`O=C(O)c1[nH]c2ccc(Cl)cc2c1-c1ccc(F)cc1` [compound 5] registered a Kd on MITF(217-296) [6] (setting [8]) of 104 µM.
Turning to `O=C(O)c1cc2cc(F)ccc2n1-c1ccc(F)cc1` [compound 1], the Kd on MITF(217-296) [6] (KD, protein-observed NMR titrations) was 1000 µM.
